Test results as given in ChEMBL document CHEMBL2413071, “Discovery of 2-methyl-1-{1-[(5-methyl-1H-indol-2-yl)carbonyl]piperidin-4-yl}propan-2-ol: a novel, potent and selective type 5 17β-hydroxysteroid dehydrogenase inhibitor” (Bioorg Med Chem, 2013).
One block for each compound: values may come before it. The source made the active and inactive calls. The rule behind the calls is not given here.

How the values were obtained:
[1] = Tmax in Sprague-Dawley rat at 1 mg/kg, po; type: ADME, organism-based; set-up: dose 1 mg/kg, route oral; conditions: in vivo
Outline: (§1)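 Male Sprague-Dawley rats aged 8 weeks received a single 1 mg/kg dose. The iv vehicle was saline with 15% DMF and 20% PEG 400; the oral vehicle was water with 10% DMF and 10% propylene glycol. Blood was sampled at multiple times up to 24 h and spun at 16,000 g for 2 min at 4 °C. Plasma drug was measured by HPLC-MS/MS.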

Cytochrome P450 2C19 = Cytochrome P450 2C19 (Homo sapiens, UniProt P33261); experiment: Inhibition of CYP2C19 (unknown origin); type: ADME
Cytochrome P450 2C19, sequence (P33261 whole entry): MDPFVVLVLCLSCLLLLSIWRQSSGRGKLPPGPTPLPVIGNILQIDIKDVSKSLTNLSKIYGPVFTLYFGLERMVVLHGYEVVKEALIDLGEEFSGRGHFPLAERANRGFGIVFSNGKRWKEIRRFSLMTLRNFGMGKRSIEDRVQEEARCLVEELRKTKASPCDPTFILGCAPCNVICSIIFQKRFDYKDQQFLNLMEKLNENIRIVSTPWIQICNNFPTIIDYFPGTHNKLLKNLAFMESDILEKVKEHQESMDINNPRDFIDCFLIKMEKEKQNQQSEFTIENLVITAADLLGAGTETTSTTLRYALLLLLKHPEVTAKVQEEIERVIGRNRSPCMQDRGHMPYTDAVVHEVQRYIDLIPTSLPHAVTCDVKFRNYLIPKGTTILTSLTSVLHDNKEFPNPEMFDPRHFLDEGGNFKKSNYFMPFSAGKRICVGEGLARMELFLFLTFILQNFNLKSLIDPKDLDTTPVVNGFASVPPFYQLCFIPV

[2] = Permeability of the compound after 2 hrs at pH 6.5 by PAMPA; type: ADME; conditions: read-out: permeability
Outline: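 PAMPA used a donor at pH 6.5 (universal buffer, 10% DMSO, typical final sample 50 μM, filtered) and an acceptor at pH 7.4, separated by a filter coated with 20% lecithin in dodecane. Plates were incubated at 25 °C for 2 h under saturated humidity. Both compartments were quantified by UV spectrum (270-400 nm) against standards, with a mass balance correction; Pe was then calculated.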

[3] = molecular target: T1, Aldo-keto reductase family 1 member C3 (Homo sapiens, UniProt P42330); experiment: Inhibition of human 17beta-HSD5 expressed in HEK293 cells using androstenedione as substrate assessed as testosterone synthesis after 4 hrs; type: cell-based
T1 sequence (P42330 whole entry): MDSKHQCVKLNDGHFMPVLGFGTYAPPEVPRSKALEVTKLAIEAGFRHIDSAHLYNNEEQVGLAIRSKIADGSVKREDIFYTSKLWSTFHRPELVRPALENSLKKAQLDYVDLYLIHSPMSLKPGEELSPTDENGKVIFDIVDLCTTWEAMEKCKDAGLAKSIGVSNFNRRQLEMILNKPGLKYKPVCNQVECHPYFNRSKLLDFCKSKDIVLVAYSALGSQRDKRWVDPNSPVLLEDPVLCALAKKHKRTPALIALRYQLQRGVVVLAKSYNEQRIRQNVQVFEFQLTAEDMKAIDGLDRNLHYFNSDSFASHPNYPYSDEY
Outline: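 HEK293 cells stably expressing human 17β-HSD5 were seeded at 2×10^4 cells/well in D-MEM/10% FBS and incubated overnight at 37 °C, 5% CO2. Androstenedione (final 300 nmol/mL) was added with compound. After 4 h, supernatant testosterone was measured by DELFIA immunoassay.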

[4] = molecular target: T1, Aldo-keto reductase family 1 member C3; experiment: Inhibition of human AKR1C3-mediated 9,10-phenanthrenequinone reduction after 10 to 20 mins by spectrophotometry in presence of NADPH
Outline: (§2)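 Purified human AKR1C enzyme (final 10 μg/mL) was mixed with 9,10-phenanthrenequinone (4 μmol/L), NADPH (200 μmol/L) and compound in 100 mM potassium phosphate pH 6.0, at room temperature for 10-20 min. NADPH absorbance was read at 340 nm and normalized to no-enzyme (0%) and no-compound (100%) controls. IC50 was obtained by Sigmoid-Emax nonlinear regression.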

[5] = Solubility of the compound at pH 6.8; type: physicochemical; conditions: buffer
Outline: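 A 10 mM DMSO solution (13 μL) was added to 1 mL of Japanese Pharmacopoeia second disintegration fluid (pH 6.8) and shaken at 25 °C for 20 h. Solubility was calculated from the LC peak-area ratio of sample to standard.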

[6] = Volume of distribution at steady state in Sprague-Dawley rat at 1 mg/kg, iv; type: ADME, organism-based; set-up: dose 1 mg/kg, route intravenous; conditions: in vivo, read-out: Vdss; outline: as §1
[7] = AUC (0 to 24 hrs) in Sprague-Dawley rat at 1 mg/kg, po; type: ADME, organism-based; set-up: time < 24 hr, dose 1 mg/kg, route oral; conditions: plasma; outline: as §1
Mus musculus [8] = experiment: Inhibition of androstenedione-induced testosterone production in tumor of human CWR22R cells xenografted in po dosed BALB/c athymic nude mouse treated 1 hr prior to androstenedione-challenge measured after 2 hrs; type: functional, organism-based
Outline: (§3)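 Male BALB/c athymic nude mice aged 4-6 weeks were castrated, then given subcutaneous CWR22R tumor cells (protease-digested fragments in RPMI 1640/20% FBS mixed 1:1 with Matrigel) into each flank. About 3 weeks later, size-matched mice were randomized (n = 4/group) and dosed orally. Androstenedione (1 ng/100 mm3 tumor) was injected intratumorally 1 h post-dose. Tumors were removed at 2 h, homogenized in 200 mmol/L phosphate pH 7.4, and extracted with tert-butyl methyl ether; testosterone was read by DELFIA.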

[9] = Half life in Sprague-Dawley rat at 1 mg/kg, iv; type: ADME, organism-based; set-up: dose 1 mg/kg, route intravenous; conditions: in vivo; outline: as §1
[10] = Total clearance in Sprague-Dawley rat at 1 mg/kg, iv; type: ADME, organism-based; set-up: dose 1 mg/kg, route intravenous; conditions: in vivo; outline: as §1
[11] = Plasma concentration in ICR mouse at 30 mg/kg, po after 1 hr by HPLC analysis; type: ADME, organism-based; set-up: dose 30 mg/kg, route oral
Outline: (§4)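 ICR mice were dosed orally, and blood was collected 1 or 4 h later. Compound was extracted from plasma with acetonitrile and quantified by HPLC.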

[12] = molecular target: T1, Aldo-keto reductase family 1 member C3; experiment: Inhibition of human 17beta-HSD5 expressed in human CWR22R cells using androstenedione as substrate assessed as testosterone synthesis after 4 hrs; type: cell-based
Outline: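 CWR22R cells were seeded at 2×10^4 cells/well in RPMI-1640/10% FBS and incubated overnight at 37 °C, 5% CO2. Compound was added with androstenedione (final 300 nmol/mL). After 4 h, supernatant testosterone was quantified by DELFIA.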

Mus musculus [13] = experiment: Inhibition of androstenedione-induced testosterone production in tumor of human CWR22R cells xenografted in BALB/c athymic nude mouse at 10 mg/kg, po treated 1 hr prior to androstenedione-challenge measured after 2 hrs; type: functional, organism-based; set-up: dose 10 mg/kg; outline: as §3
[14] = Plasma concentration in ICR mouse at 30 mg/kg, po after 4 hrs by HPLC analysis; type: ADME, organism-based; set-up: dose 30 mg/kg, route oral; outline: as §4
[15] = molecular target: Voltage-gated inwardly rectifying potassium channel KCNH2 (Homo sapiens, UniProt Q12809); experiment: Inhibition of human ERG channel by Rb efflux assay
Voltage-gated inwardly rectifying potassium channel KCNH2, sequence (Q12809 whole entry): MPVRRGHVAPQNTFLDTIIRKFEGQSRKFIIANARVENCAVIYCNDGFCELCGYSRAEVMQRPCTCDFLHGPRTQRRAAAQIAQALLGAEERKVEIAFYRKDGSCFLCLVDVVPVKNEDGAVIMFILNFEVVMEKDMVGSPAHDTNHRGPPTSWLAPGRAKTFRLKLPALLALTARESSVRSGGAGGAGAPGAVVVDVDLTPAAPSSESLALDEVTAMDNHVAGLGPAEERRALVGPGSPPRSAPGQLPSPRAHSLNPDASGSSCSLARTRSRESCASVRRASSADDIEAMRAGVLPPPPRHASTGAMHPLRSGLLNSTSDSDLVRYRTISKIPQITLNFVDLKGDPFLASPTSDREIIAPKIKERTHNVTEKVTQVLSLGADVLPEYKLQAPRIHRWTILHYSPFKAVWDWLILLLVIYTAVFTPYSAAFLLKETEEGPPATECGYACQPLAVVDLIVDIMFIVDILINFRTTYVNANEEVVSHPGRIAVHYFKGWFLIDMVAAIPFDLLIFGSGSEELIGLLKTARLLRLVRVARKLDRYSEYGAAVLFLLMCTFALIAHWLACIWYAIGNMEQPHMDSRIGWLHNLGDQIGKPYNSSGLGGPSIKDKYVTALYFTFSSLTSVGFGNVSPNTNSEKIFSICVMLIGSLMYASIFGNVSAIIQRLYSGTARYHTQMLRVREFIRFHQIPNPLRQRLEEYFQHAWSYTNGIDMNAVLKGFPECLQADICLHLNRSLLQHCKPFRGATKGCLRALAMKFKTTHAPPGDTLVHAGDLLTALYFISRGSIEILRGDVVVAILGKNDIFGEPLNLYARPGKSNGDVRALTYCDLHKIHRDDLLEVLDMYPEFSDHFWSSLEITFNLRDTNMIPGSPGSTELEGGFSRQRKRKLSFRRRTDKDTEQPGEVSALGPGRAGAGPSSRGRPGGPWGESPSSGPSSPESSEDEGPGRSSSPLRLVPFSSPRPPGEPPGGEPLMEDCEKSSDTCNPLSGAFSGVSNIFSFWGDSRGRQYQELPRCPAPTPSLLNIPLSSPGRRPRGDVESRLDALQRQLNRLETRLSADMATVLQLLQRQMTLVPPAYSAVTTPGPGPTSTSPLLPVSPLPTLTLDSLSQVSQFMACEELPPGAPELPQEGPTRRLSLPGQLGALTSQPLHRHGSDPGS

[16] = Oral bioavailability in Sprague-Dawley rat at 1 mg/kg; type: ADME, organism-based; conditions: in vivo; outline: as §1
[17] = Cmax in Sprague-Dawley rat at 1 mg/kg, po; type: ADME, organism-based; set-up: dose 1 mg/kg, route oral; conditions: in vivo; outline: as §1
[18] = molecular target: T2, Aldo-keto reductase family 1 member C2 (Homo sapiens, UniProt P52895); experiment: Inhibition of human AKR1C2-mediated 9,10-phenanthrenequinone reduction after 10 to 20 mins by spectrophotometry in presence of NADPH; outline: as §2
T2 sequence (P52895 whole entry): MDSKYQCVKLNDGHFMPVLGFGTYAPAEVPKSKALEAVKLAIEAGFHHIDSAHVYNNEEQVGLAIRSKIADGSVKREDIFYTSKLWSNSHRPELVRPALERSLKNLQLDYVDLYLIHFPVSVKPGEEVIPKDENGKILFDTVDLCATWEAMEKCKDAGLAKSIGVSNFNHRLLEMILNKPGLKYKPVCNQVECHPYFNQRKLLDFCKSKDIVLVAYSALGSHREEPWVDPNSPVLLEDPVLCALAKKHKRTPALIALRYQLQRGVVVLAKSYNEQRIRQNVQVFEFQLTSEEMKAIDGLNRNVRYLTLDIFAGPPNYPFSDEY

Cytochrome P450 2C9 = Cytochrome P450 2C9 (Homo sapiens, UniProt P11712); experiment: Inhibition of CYP2C9 (unknown origin); type: ADME
Cytochrome P450 2C9, sequence (P11712 whole entry): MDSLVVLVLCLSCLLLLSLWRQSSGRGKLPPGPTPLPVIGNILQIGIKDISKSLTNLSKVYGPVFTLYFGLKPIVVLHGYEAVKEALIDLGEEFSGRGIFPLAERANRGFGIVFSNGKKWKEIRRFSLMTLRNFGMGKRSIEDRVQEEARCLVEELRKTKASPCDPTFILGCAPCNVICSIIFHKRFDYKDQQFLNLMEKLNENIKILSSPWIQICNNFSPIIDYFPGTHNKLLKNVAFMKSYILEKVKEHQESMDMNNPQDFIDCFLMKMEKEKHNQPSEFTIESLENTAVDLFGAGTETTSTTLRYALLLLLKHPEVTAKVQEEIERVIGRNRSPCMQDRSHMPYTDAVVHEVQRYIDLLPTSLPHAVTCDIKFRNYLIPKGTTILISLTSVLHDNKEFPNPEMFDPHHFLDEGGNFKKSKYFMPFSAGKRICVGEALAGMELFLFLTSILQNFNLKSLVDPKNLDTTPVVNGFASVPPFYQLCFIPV

Cytochrome P450 1A2 = molecular target: T3, Cytochrome P450 1A2 (Homo sapiens, UniProt P05177); experiment: Inhibition of CYP1A2 (unknown origin); type: ADME
T3 sequence (P05177 whole entry): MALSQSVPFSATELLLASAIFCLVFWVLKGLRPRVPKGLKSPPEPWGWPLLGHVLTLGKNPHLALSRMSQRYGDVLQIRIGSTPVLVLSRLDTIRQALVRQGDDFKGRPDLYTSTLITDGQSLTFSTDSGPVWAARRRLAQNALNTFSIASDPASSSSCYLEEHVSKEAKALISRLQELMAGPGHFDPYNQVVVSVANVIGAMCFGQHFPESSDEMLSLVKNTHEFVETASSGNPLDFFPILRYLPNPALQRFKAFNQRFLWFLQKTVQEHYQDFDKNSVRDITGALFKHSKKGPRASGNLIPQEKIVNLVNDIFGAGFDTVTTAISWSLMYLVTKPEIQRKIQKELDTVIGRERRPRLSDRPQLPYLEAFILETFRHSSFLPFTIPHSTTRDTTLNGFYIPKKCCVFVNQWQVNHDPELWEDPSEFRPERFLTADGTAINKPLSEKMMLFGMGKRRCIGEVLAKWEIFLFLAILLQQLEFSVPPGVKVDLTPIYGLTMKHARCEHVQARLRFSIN

[19] = AUC (0 to 24 hrs) in Sprague-Dawley rat at 1 mg/kg, iv; type: ADME, organism-based; set-up: time < 24 hr, dose 1 mg/kg, route intravenous; conditions: plasma; outline: as §1
Cytochrome P450 3A4 = Cytochrome P450 3A4 (Homo sapiens, UniProt P08684); experiment: Inhibition of CYP3A4 (unknown origin) using nifedipine as substrate; type: ADME
Cytochrome P450 3A4, sequence (P08684 whole entry): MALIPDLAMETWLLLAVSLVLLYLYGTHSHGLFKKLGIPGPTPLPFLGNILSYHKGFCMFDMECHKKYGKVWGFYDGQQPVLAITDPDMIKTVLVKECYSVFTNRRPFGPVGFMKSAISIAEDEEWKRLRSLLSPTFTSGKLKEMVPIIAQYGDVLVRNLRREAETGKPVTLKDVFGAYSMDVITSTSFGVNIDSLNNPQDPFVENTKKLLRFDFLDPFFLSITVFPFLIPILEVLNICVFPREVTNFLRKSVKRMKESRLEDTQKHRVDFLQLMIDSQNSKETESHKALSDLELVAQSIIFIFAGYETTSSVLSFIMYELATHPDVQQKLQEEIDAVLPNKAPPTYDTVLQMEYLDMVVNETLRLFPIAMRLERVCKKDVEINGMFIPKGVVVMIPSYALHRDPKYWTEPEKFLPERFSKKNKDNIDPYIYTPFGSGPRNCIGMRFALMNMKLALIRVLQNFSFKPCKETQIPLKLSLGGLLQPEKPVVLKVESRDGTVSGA

Cytochrome P450 2D6 = Cytochrome P450 2D6 (Homo sapiens, UniProt P10635); experiment: Inhibition of CYP2D6 (unknown origin); type: ADME
Cytochrome P450 2D6, sequence (P10635 whole entry): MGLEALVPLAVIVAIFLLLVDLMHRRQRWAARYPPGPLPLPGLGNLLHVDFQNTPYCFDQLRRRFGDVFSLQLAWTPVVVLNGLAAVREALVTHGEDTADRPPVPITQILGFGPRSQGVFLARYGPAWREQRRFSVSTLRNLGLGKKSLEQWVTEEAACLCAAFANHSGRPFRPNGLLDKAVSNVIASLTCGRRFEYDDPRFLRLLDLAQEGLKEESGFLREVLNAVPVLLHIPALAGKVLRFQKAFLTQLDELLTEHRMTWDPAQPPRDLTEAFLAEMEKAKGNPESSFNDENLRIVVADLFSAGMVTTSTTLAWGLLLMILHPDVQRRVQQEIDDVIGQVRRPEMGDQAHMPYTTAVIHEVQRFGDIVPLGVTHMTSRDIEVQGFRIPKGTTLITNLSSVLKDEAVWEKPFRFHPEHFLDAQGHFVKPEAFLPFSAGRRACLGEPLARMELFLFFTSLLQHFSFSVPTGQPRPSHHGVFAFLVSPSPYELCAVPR

Tmax [1]: 30 min
IC50 (Cytochrome P450 2C19): > 25000 nM
Papp at 2 h [2]: > 30 ×10⁻⁶ cm/s
IC50 [3]: 0.34 nM
IC50 [4]: 24 nM
solubility [5]: > 100 µM
Vd [6]: 1.7 L/kg
AUC(0-t) at 24 h [7]: 255 ng·h/mL
half-life [9]: 27.6 min
clearance [10]: 42 mL/min/kg
concentration at 1 h [11]: 10900 nM
IC50 [12]: 1.9 nM
concentration at 4 h [14]: 3100 nM
bioavailability [16]: 65%
Cmax [17]: 180 ng/mL
IC50 [18]: > 20000 nM
IC50 (Cytochrome P450 2C9): > 25000 nM
IC50 (Cytochrome P450 1A2): > 25000 nM
AUC(0-t) at 24 h [19]: 395 ng·h/mL
IC50 (Cytochrome P450 3A4): > 100000 nM
IC50 (Cytochrome P450 2D6): > 25000 nM
Structure (SMILES): Cc1ccc2[nH]c(C(=O)N3CCC(CC(C)(C)O)CC3)cc2c1
inhibition (Mus musculus [8]): Dose-dependent effect
inhibition (Mus musculus [13]): Active
IC50 [15]: > 100000 nM

IC50 [3]: 230 nM
Structure (SMILES): O=C(c1cc2ccccc2[nH]1)N1CCCCC1CCO (centres undefined)

IC50 [3]: 12 nM
Structure (SMILES): CC(O)CC1CCN(C(=O)c2cc3ccccc3[nH]2)CC1 (centres undefined)

Papp at 2 h [2]: > 30 ×10⁻⁶ cm/s
IC50 [3]: 37 nM
solubility [5]: > 100 µM
concentration at 1 h [11]: < 100 nM
IC50 [12]: 58 nM
concentration at 4 h [14]: < 100 nM
Structure (SMILES): Cc1ccc2[nH]c(C(=O)N3CCC(CCO)CC3)cc2c1

IC50 [3]: 160 nM
Structure (SMILES): Cc1ccc2[nH]c(C(=O)N3CCC(CCCO)CC3)cc2c1

IC50 [3]: 4.5 nM
Structure (SMILES): O=C(c1cc2ccccc2[nH]1)N1CCC(CCO)CC1

IC50 [3]: 1200 nM
Structure (SMILES): O=C(NCCCCCO)c1cc2ccccc2[nH]1

IC50 [3]: 2100 nM
Structure (SMILES): O=C(c1cc2ccccc2[nH]1)N1CCCC(CCO)C1 (centres undefined)

IC50 [3]: 770 nM
Structure (SMILES): Cc1ccc2[nH]c(C(=O)N3CCN(CCO)CC3)cc2c1

The next lines start with the compound.

Structure (SMILES): Cc1ccc2[nH]c(C(=O)N3CC=CCC3)cc2c1
IC50 [3]: 2800 nM

Structure (SMILES): Cc1ccc2[nH]c(C(=O)N3CCC(CC(=O)O)CC3)cc2c1
IC50 [3]: > 10000 nM

Structure (SMILES): Cc1ccc2[nH]c(C(=O)N3CCC(CO)CC3)cc2c1
IC50 [3]: 790 nM

Structure (SMILES): CC(C)(O)CC1CCN(C(=O)c2cc3ccccc3[nH]2)CC1
Papp at 2 h [2]: 26 ×10⁻⁶ cm/s
IC50 [3]: 2.1 nM
solubility [5]: > 100 µM
concentration at 1 h [11]: 2610 nM
concentration at 4 h [14]: < 100 nM

Structure (SMILES): O=C(c1cc2ccccc2[nH]1)N1CCC(CCO)C1 (centres undefined)
IC50 [3]: 1100 nM

Structure (SMILES): CC(=O)CC1CCN(C(=O)c2cc3ccccc3[nH]2)CC1
IC50 [3]: 13 nM

Structure (SMILES): O=C(c1cc2ccccc2[nH]1)N1CC(CCO)C1
IC50 [3]: 140 nM

Structure (SMILES): COCCC1CCN(C(=O)c2cc3ccccc3[nH]2)CC1
IC50 [3]: 33 nM
